Experiments:
[1] = cited from earlier work
[2] = Safety and tolerability after a single dose; format: in vivo, human; conditions: 24 subjects
Outline: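 Single 0.4 U/kg s.c. thigh dose given at 0800–1000 h. Safety assessed by adverse events (severity and relationship graded by investigator), physical examination, vital signs, ECG, biochemistry, hematology, urinalysis and hypoglycemia. Confirmed hypoglycemia: plasma glucose <3.1 mmol/L or ADA 'severe'. Treatment-emergent: onset from dosing to 7 days post-dose. Blood glucose sampled to 120 h.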

[3] = compared with insulin glargine; cited from earlier work

For insulin aspart, which “Impact of hepatic impairment and renal impairment on pharmacokinetics” value ([1]; single-dose pharmacokinetic studies) is on record?
Its value is “no significant impact”.

For insulin lispro, which “Effect of hepatic dysfunction on glucodynamic response” value [1] is on record?
Its value is “did not appear to affect the glucodynamic response”.

For insulin detemir, which “Pharmacokinetics in subjects with renal or hepatic impairment” value [1] is on record?
The value was “no clinically relevant difference in pharmacokinetics”.

What does the source list for insulin degludec?
Adverse events (other than hypoglycemia) or medical events of special interest ([2]; single s.c. dose 0.4 U/kg): No adverse events; Injection-site reactions ([2]; single s.c. dose 0.4 U/kg into the thigh): No injection-site reactions were reported; Severe hypoglycemic episodes ([2]; single s.c. dose 0.4 U/kg, ADA definition of severe): none of these episodes were categorized as severe; Variability of glucose-lowering effect [3]: four times less variable glucose-lowering effect; Pharmacokinetic properties in subjects with renal impairment ([1]; varying degrees of impaired renal function): pharmacokinetic properties were also preserved in subjects with renal impairment

From PMC3899454 (Clinical Drug Investigation, 2013)
